SENP6 inh: inhibitors of human SENP6 protease | Q9GZR1 | Recombinant SENP6 catalytic domain, aminoluciferin luminescence | inhibition, % at 10 µM | hit rate 1.8% among 330,000;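 active means inhibition above about 50% at the single tested dose, limit read from the data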;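 further: plate controls were DMSO wells with enzyme for no effect and DMSO wells lacking enzyme for full effect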
SENP7 inh: inhibitors of human SENP7 protease. Q9BQF6. recombinant SENP7, Z-RLRGG-aminoluciferin luminescence, 40 min. inhibition, % at 5 µM. hit rate 1.5% among 330,000;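 active means inhibition above about 50% at the single test dose, limit read from the data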;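 further: plate controls were DMSO with enzyme for no effect and no enzyme buffer wells for full effect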
Target sequence (Q9BQF6 706-1050 limits assumed): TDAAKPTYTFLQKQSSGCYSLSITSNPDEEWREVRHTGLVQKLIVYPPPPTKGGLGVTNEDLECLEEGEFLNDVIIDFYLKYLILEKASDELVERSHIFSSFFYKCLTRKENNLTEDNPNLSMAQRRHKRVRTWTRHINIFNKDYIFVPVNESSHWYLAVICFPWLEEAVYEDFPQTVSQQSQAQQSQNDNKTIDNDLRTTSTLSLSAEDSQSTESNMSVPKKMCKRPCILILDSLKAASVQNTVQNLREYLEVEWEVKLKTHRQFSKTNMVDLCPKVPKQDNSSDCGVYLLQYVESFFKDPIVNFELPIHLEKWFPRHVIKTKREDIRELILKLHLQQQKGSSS
Apaf-1 inh: inhibitors of human Apaf-1 apoptosome; AID 489030; O14727; inhibition, % at 20 µM; hit rate 0.71% among 330,000; reconstituted apoptosome caspase-3 activity, DEVD-Rh110 fluorescence; active means inhibition of at least 40% at 20 µM;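 further: plate controls were DMSO wells for no effect and DEVD-CHO caspase inhibitor wells for full effect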
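System: reconstituted apoptosome with Apaf-1, cytochrome c, caspase-9, procaspase-3, dATP; Signal: Rh110 fluorescence intensity; Schedule: 30 min compound preincubation, 50 min activation, room temperature; Reagent: cytochrome c trigger plus (Z-DEVD)2-Rh110 caspase-3 substrate.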
UBC13 inh: blocks human UBC13 polyubiquitin chain formation | P61088 | TR-FRET | inhibition, % at 20 µM | hit rate 0.47% among 330,000 | AID 485273; in the data active means inhibition above about 45%, passing the limit was not always enough
Target sequence (P61088 whole entry, looked up): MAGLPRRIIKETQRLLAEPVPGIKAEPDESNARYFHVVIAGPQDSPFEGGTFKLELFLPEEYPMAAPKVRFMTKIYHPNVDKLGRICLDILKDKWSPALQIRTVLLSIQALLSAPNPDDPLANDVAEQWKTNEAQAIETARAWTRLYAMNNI
SENP8 block-1: SENP8 (human) protease inhibition; Q96LD8; recombinant SENP8, Nedd8 substrate fluorescence; inhibition, % at 20 µM; hit rate 0.64% among 360,000; AID 602440; in the data active means inhibition mostly above about 40%, no sharp cut-off; inactive means mostly below about 27%
SENP8 block-2: blocks the human protease SENP8; Q96LD8; purified SENP8, Z-RLRGG-aminoluciferin cleavage, luminescence; inhibition, % at 10 µM; hit rate 1.2% among 330,000; in the data active means inhibition above about 50%
SENP8 confirm: confirmation of human SENP8 protease inhibitors | shares compounds with SENP7 inh | Recombinant SENP8, Z-RLRGG-aminoluciferin luminescence, 60 min | inhibition, % at 12.5 µM | hit rate 40% among 6,200 | AID 488912;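 active means mean inhibition across replicates above about 50%, limit read from the data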
SENP6 conf: confirmation of human SENP6 protease inhibitors | shares compounds with SENP7 inh | recombinant SENP6, Z-RLRGG-aminoluciferin luminescence | inhibition, % at 12.5 µM | hit rate 58% among 6,200 | AID 488915
SENP7 conf: human SENP7 inhibition, confirmed; hit rate 69% among 6,200; recombinant SENP7, Z-RLRGG-aminoluciferin luminescence, 40 min; shares compounds with SENP7 inh; inhibition, % at 12.5 µM
Casp3 select: selectivity test for SENP inhibitors: human caspase-3 inhibition | inhibition, % at 12.5 µM | purified caspase-3, Z-DEVD-aminoluciferin luminescence, 60 min | hit rate 60% among 6,200 | shares compounds with SENP7 inh;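 active means mean inhibition above about 50%, limit read from the data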;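 further: plate controls were enzyme with DMSO for no effect and wells without caspase-3 for full effect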
Target sequence (P42574 28-227 limits assumed): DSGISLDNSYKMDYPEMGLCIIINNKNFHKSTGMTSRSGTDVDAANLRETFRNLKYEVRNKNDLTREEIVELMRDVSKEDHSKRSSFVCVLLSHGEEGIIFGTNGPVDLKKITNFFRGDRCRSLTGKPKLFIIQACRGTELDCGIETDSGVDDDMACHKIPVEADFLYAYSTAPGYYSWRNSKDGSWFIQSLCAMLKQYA
Luc interf: interferes with luciferase luminescence in SENP counter-screen. shares compounds with SENP7 inh. Pre-incubated SENP8/Z-RLRGG-aminoluciferin, luciferase luminescence interference. inhibition, % at 12.5 µM. hit rate 39% among 6,200;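 active means mean inhibition above about 50% when retested at one dose, limit read from the data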;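 further: plate controls were DMSO wells with completed reaction for no effect and substrate without enzyme for full effect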
The depositor's hits bear a star; · = not tested or not shown. Sampled rows, rich in hits. Any-hit rate of the full collection: about 3%.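 How the source made its calls, unless noted: active means mean inhibition above about 50% in the one-dose retest (limit read from the data); inactive means the rest.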

SMILES	SENP6 inh	SENP7 inh	Apaf-1 inh	UBC13 inh	SENP8 block-1	SENP8 block-2	SENP8 confirm	SENP6 conf	SENP7 conf	Casp3 select	Luc interf
N/C(=N\OC(=O)c1ccc(Cl)cc1)c1ccccn1	93.5*	98.9*	1.0	1.4	7.8	96.5*	87.8*	98.9*	102.9*	98.4*	79.0*
COC1=CC(=O)OC(c2cccc(C(F)(F)F)c2)C1 (centres undefined)	·	·	·	·	18.6	·	·	·	·	·	·
Cc1ccsc1/C=N/NC(=O)c1ccccn1	61.1*	47.0	5.1	-8.7	-2.6	30.2	49.6	40.5	78.3*	84.0*	60.4*
CCOc1ccc(-c2nnc(-c3cccs3)o2)cc1	48.2	85.4*	17.7	15.1	-284.3	73.2*	38.0	61.9*	60.4*	72.4*	22.2
FC(F)Oc1ccc(C2N=C(c3ccccc3)NO2)cc1 (centres undefined)	61.9*	1.7	12.2	7.2	-19.7	53.7*	17.0	28.1	23.7	17.9	13.8
O=C(COC(=O)c1cccs1)c1ccccc1	89.6*	82.7*	-3.2	3.6	27.5	78.5*	78.1*	80.5*	95.9*	89.1*	84.1*
Cc1cc(/C(N)=N/OC(=O)c2ccc(Cl)cc2)no1	85.2*	93.9*	-6.8	2.6	31.1	79.8*	24.2	85.9*	97.4*	92.3*	20.9
CN(C(=O)COC(=O)c1cccnc1Nc1ccccc1F)C1CCS(=O)(=O)C1 (centres undefined)	57.8*	55.6*	-10.4	-6.5	-20.2	23.4	36.7	36.9	74.3*	74.9*	53.0*
CSCCC(C(=O)NCc1ccccc1)n1c(C2CCN(C(C)=O)CC2)nc2ccccc21 (centres undefined)	·	·	·	·	12.9	·	·	·	·	·	·
O=C(Nc1ccc(C(=O)N2CCCCC2)cc1)C1=CSCCO1	79.4*	80.7*	-9.1	2.7	4.1	67.6*	77.5*	74.0*	91.2*	90.9*	77.4*
CCOc1ccc(/C=C2/SC(=O)NC2=S)cc1	74.1*	10.2	7.2	-19.7	12.1	45.0	19.3	20.5	40.8	7.9	21.8
CCN1CCN(C(=O)c2ccc(-c3nc4ccccc4s3)s2)CC1	61.1*	47.1	1.7	8.9	-319.2	40.4	56.3*	52.0*	81.5*	69.0*	18.9
CSCCC(C(=O)Nc1c(C)cccc1C)n1c(COc2ccc(C)cc2)nc2ccccc21 (centres undefined)	·	·	·	·	30.2	·	·	·	·	·	·
CCOc1ccc(NC(=O)c2ccccc2O)cc1	64.4*	37.9	0.5	-0.5	4.7	36.4	55.4*	49.0	78.0*	64.4*	63.2*
Nc1nc2n(n1)C(c1cccc(Cl)c1)CC(c1ccc(F)cc1)N2 (centres undefined)	-8.5	64.8*	2.0	-5.8	-42.1	-7.4	8.4	5.5	-9.9	-4.1	-0.8
CCOC(=O)N1CCN(C2=C(NS(=O)(=O)c3ccc(C)cc3)C(=O)c3ccccc3C2=O)CC1	63.7*	35.9	86.2*	-89.2	82.3*	35.0	5.3	26.3	3.2	5.1	-7.0
COc1cccc(NC(=O)c2ccc(CN3CCOCC3)cc2)c1	50.3*	39.2	-1.6	-6.2	7.5	11.8	26.6	21.3	57.0*	63.1*	33.6
COc1ccc(OC(F)(F)F)cc1CC1(C)C(=O)Nc2ccc(S(=O)(=O)NC3CCCCC3)cc21 (centres undefined)	·	·	·	·	13.4	·	·	·	·	·	·
CC(C)(C)NC(=O)CN(C(=O)CSc1nnc(COc2ccccc2)o1)c1cccc(F)c1	-4.8	52.4*	2.6	2.3	11.9	2.5	-0.3	-1.1	-3.3	-3.5	-4.3
CN(C)c1ccc(N=Cc2nc(-c3ccccc3)oc2OC(=O)c2cccc(Br)c2)cc1	78.4*	47.3	-8.1	-11.1	7.6	48.6	-22.8	10.0	16.2	35.8	27.0
Cc1ccc(C(=O)OCC(=O)NCCNC(=O)COC(=O)c2ccc(C)s2)s1	2.3	-9.2	2.4	4.0	2.0	-8.4	·	·	·	·	·
CCOC(=O)c1c(S(=O)(=O)NCC(=O)Nc2ccccc2)c(C)n(C)c1C	-10.0	73.3*	-2.6	3.6	-18.0	-7.3	-12.3	-10.6	-10.6	-4.9	-15.0
COc1ccc2oc(C(=O)Nc3ccccn3)c(C)c2c1	86.9*	92.1*	-0.2	0.4	-145.1	77.4*	84.7*	84.8*	97.8*	88.0*	87.9*
COC(=O)C1[C@H]2C(=O)N(Cc3cccs3)C[C@]23C=C[C@H]1O3 (some centres undefined)	-6.3	0.3	-6.1	-11.1	9.1	-1.1	·	·	·	·	·
CC1(C(=O)Nc2cccc(C#N)c2)CCN1C(=O)C1(c2ccccc2)CC1 (centres undefined)	·	·	·	·	4.6	·	·	·	·	·	·
SMILES	SENP6 inh	SENP7 inh	Apaf-1 inh	UBC13 inh	SENP8 block-1	SENP8 block-2	SENP8 confirm	SENP6 conf	SENP7 conf	Casp3 select	Luc interf
COc1ccccc1CNC(=O)CN1C(=O)NC(C)(c2ccc(C(C)(C)C)cc2)C1=O (centres undefined)	-15.2	4.6	24.5	3.6	17.1	-4.7	·	·	·	·	·
COc1ccc(CNC(=O)Nc2ccc(C)cc2)cc1	-31.0	-7.0	10.8	-3.2	15.4	-7.3	·	·	·	·	·
CC1(C(=O)NCc2ccco2)CCN1C(=O)C1(c2ccccc2)CC1 (centres undefined)	·	·	·	·	17.1	·	·	·	·	·	·
Cc1cccc(C(=O)Nc2sc3c(c2C(=O)O)CCCC3)c1	92.8*	69.6*	4.9	2.6	-83.2	93.1*	97.2*	98.1*	102.1*	94.6*	78.8*
CC(=O)Nc1ccc(S(=O)(=O)c2ccnc3cc(Cl)ccc23)cc1	·	·	·	·	-11.3	·	·	·	·	·	·
O=C(Nc1nc2ccc(Cl)cc2s1)c1ccc(Br)o1	53.2*	58.5*	4.5	1.2	-273.5	29.9	10.3	17.7	7.3	16.1	6.3
O=C1c2ccccc2NC(c2cnc3ccccc3n2)N1O (centres undefined)	71.7*	-1.3	-0.5	5.7	-169.3	40.2	12.3	11.9	6.9	11.9	-7.0
O=C1c2ccccc2C(=O)N1CCOc1ccccc1	60.1*	46.8	7.8	1.0	10.7	18.1	39.6	35.5	73.2*	59.3*	52.0*
O=C(NCCCN1CCCC1=O)C1CCC(CNS(=O)(=O)c2ccc(Cl)cc2)CC1 (centres undefined)	-8.0	-12.8	-1.3	-5.6	18.3	-5.1	·	·	·	·	·
CC1(c2nc3ccccc3[nH]2)CCC(=O)N1C1CC1 (centres undefined)	·	·	·	·	29.5	·	·	·	·	·	·
Cc1occc1C(=O)N/N=C/c1ccc(N(C)C)cc1	96.1*	97.9*	6.5	-6.0	-449.7	96.4*	10.8	100.2*	103.6*	99.1*	98.0*
Cc1nc(Nc2ccccc2)sc1C(=O)c1ccc(F)cc1	-36.4	3.8	10.7	3.4	-8.6	-3.1	·	·	·	·	·
Cc1ccc(COc2ccc3c(c2)OCO3)cc1	90.9*	86.2*	9.2	6.5	7.2	75.5*	48.5	84.9*	97.9*	70.3*	31.3

High-throughput results (PubChem)
